How the values were obtained:
[1] = tested on: Rattus norvegicus; experiment: Inhibition of SP-induced salvation after intraperitoneal administration of the durg at a concentration of 50 mg/kg in rats; assay type: functional; conditions: ip
Method in brief: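 Fasted male Sprague-Dawley rats given compound 50 mg/kg ip in 0.05 N HCl, or saline, 30 min before SP 4.7 nmol/kg by tail vein under pentobarbital. Saliva collected on preweighed swabs until response subsided (about 4 min), weighed. Percent inhibition of SP response.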

[2] = tested on: Cavia porcellus; experiment: Inhibition of capsaicin-induced plasma extravasation in guinea pig ureter after intraperitoneal injection; assay type: functional; conditions: ip
Method in brief: (§1)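 Fasted male Hartley guinea pigs (300-400 g), pentobarbital-anaesthetised; Evans Blue 30 mg/kg iv, then capsaicin 30 μM, 10 mL intraperitoneally. Compound 10 mg/kg po 1 h prior. Ureter removed after 10 min, formamide-extracted 24 h at 60 °C, OD 600 nm.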

[3] = tested on: Cavia porcellus; experiment: (§2) Inhibition of SP-induced plasma extravasation in guinea pig after peroral administration at a dose 15 mg/kg; assay type: functional; conditions: route oral
Method in brief: (§3)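 Male Hartley guinea pigs (350-400 g), pentobarbital-anaesthetised; Evans Blue 30 mg/kg iv, then 5 min later SP (20 nM, 50 μL/site) intradermally. Dorsal skin punches extracted in formamide 24 h, 60 °C; OD 600 nm.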

[4] = species: Cavia porcellus; experiment: Inhibition of capsaicin-induced plasma extravasation after 10 mL injection of 30 uM capsaicin in to the peritoneal cavity of guinea pig ureter; assay type: functional; method in brief: as §1
[5] = target: Substance-P receptor (Homo sapiens, UniProt P25103); experiment: Binding affinity towards Tachykinin receptor 1 in human IM-9 cells using [3H]-substance P as ligand; assay type: cell-based
Substance-P receptor, sequence (P25103 whole entry): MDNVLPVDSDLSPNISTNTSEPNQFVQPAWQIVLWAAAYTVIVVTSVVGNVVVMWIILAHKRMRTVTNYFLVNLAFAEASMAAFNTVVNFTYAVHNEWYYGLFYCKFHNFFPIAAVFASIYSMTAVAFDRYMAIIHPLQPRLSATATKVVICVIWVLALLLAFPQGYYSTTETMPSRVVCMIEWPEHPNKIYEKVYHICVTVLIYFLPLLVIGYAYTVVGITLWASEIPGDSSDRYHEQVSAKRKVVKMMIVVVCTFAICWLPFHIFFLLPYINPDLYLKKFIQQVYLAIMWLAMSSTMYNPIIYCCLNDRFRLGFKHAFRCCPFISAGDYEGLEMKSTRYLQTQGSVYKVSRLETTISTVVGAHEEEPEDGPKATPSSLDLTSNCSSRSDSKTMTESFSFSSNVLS
Method in brief: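 Displacement of [³H]SP (0.5 nM final) from human IM-9 cell preparation in 50 mM TRIS-HCl pH 7.7 with MnCl2, BSA, bacitracin, leupeptin, […], phosphoramidon; 20 min, room temperature, dark. Filtration on polyethylenimine-soaked GF/B filters, scintillation counting. IC50 from six-point curves, duplicates; mean ± SEM of three experiments.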

[6] = target: T1, Neuromedin-K receptor (Cavia porcellus, UniProt P30098); experiment: Inhibitory activity against Tachykinin receptor 3 in guinea pig cortex [125I]-BH-eledoisin as radioligand
T1 sequence (P30098 whole entry): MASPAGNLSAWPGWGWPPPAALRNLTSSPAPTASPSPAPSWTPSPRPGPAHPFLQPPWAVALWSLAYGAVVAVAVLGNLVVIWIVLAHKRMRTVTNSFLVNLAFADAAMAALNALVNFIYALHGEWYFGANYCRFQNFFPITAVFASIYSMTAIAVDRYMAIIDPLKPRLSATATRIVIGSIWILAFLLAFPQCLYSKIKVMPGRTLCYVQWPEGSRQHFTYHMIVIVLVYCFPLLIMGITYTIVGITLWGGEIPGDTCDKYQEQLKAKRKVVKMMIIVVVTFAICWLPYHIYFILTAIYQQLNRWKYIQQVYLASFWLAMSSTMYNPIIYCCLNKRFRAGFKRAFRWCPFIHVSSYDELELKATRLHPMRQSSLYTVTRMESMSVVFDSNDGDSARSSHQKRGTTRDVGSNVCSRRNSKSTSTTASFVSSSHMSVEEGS
Method in brief: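 Guinea pig cortical membranes (6 mg/mL) in 50 mM Tris-HCl with 1 mM MnCl₂, 50 μg/mL chymostatin, 0.02% BSA and 0.1 nM [¹²⁵I]BH-eledoisin final, with test compound, 60 min at 22 °C. Nonsaturable binding defined with 1 μM eledoisin. Filtration and radioactivity counting.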

[7] = target: T2, Substance-K receptor (Mesocricetus auratus, UniProt P51144); experiment: Inhibitory activity against [125I]neurokinin binding to Tachykinin receptor 2 in hamster urinary bladder
T2 sequence (P51144 whole entry): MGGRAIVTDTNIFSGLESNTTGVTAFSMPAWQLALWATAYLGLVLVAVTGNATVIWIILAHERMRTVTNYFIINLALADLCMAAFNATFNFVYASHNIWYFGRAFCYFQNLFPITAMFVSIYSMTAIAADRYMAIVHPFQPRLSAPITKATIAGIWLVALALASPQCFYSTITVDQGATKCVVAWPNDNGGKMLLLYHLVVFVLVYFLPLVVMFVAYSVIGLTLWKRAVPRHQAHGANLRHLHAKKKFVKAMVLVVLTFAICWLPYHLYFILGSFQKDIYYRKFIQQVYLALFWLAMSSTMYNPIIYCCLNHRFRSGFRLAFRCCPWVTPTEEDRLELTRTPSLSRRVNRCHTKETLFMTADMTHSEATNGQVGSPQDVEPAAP

[8] = tested on: Cavia porcellus; experiment: as §2; assay type: functional; conditions: route oral; remark: listed apart in the source
Method in brief: as §3, with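 “intradermally. Compound 15 mg/kg po 1 h before SP.” for “intradermally.”, “nm. Percent inhibition or ED50 with 95% confidence limits.” for “nm.”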

[9] = species: Cavia porcellus; experiment: Ability to block SP-induced excitation of neurons in the locus coeruleus in guinea pig brain; assay type: functional

| Structure (SMILES) | inhibition in vivo at 50 mg/kg [1] [%] | ED50 [2] [mg/kg] | inhibition in vivo at 15 mg/kg [3] [%] | Inhibition [4] [%] | IC50 [5] [nM] | IC50 [6] [nM] | IC50 [7] [nM] | ED50 [8] [mg/kg] | IC50 [9] [nM] |
| --- | --- | --- | --- | --- | --- | --- | --- | --- | --- |
| Clc1ccccc1CN[C@H]1C2CCN(CC2)[C@H]1C(c1ccccc1)c1ccccc1 | < 43.9 | 7 | 38 | – | – | – | – | – | – |
| Clc1cccc(CN[C@H]2C3CCN(CC3)[C@H]2C(c2ccccc2)c2ccccc2)c1 | < 52.8 | – | -6 | 23 | – | – | – | – | – |
| CCc1ccccc1CN[C@H]1C2CCN(CC2)[C@H]1C(c1ccccc1)c1ccccc1 | 16.7 | 4 | 79 | – | 16.7 | – | – | – | – |
| COc1ccccc1CN[C@@H]1C2CCN(CC2)[C@@H]1C(c1ccccc1)c1ccccc1 | < 66.9 | 6 | 39 | – | – | – | – | – | – |
| COc1ccccc1CN[C@H]1C2CCN(CC2)[C@@H]1C(c1ccccc1)c1ccccc1 | 11.3 | – | 28 | 18 | – | – | – | – | – |
| c1ccc(CN[C@H]2C3CCN(CC3)[C@H]2C(c2ccccc2)c2ccccc2)cc1 | 0 | – | -9 | -21 | 16 | – | – | – | – |
| Clc1ccc(CN[C@H]2C3CCN(CC3)[C@H]2C(c2ccccc2)c2ccccc2)cc1 | < 27 | – | 8 | 34 | – | – | – | – | – |
| COc1ccccc1CN[C@H]1C2CCC(CC2)[C@H]1C(c1ccccc1)c1ccccc1 | – | – | -9 | -67 | > 32000 | – | – | – | – |
| COc1ccccc1CN[C@H]1C2CCN(CC2)[C@H]1Cc1ccccc1 | 0 | – | 35 | -30 | 487 | – | – | – | – |
| COc1ccccc1CN(C)[C@H]1C2CCN(CC2)[C@H]1C(c1ccccc1)c1ccccc1 | – | – | 13 | -13 | – | – | – | – | – |
| COc1ccccc1CN[C@H]1C2CCN(CC2)[C@H]1C(c1ccccc1)c1ccccc1 [CP-96345] | < 76.2 | 2.3 | – | – | – | > 10000 | > 10000 | 4.4 | 90 |
